Screens as filed in PubChem BioAssay.
FID counter – compounds displacing fluorescent DNA intercalator, primary screen, artefact control for HCV NS3 helicase inhibitor project, biochemical, FID fluorescence; DNA fluorescent intercalator displacement; inhibition, % at 7.9 µM; 0.17% of 290,000 active; AID 1845, 2009; in the data active = inhibition above about 37%;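 also: 0% = vehicle and 100% = reference compound; higher means more ethidium bromide displaced from hairpin DNA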
VIM-2 inhibitor – VIM-2 metallo-beta-lactamase inhibitors, primary screen, biochemical, epi-absorbance readout, Pseudomonas aeruginosa enzyme; 0.89% of 290,000 active; inhibition, % at 5.6 µM; AID 1527, 2009; purified VIM-2, nitrocefin hydrolysis, epi-absorbance fluorescence;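 active = inhibition above the mean of all tested compounds plus 3 SD, cutoff set per screening run, cut at about 7.5% in these data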;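 also: red hydrolysis product quenches plate fluorescence so inhibitors raise well fluorescence; 0% = enzyme with DMSO and 100% = DMSO without enzyme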
HCV NS3 hel inh – inhibitors of HCV NS3 helicase, primary screen, biochemical, Cy5 molecular beacon fluorescence; inhibition, % at 10.9 µM; NS3 helicase DNA unwinding; 0.56% of 290,000 active;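 active = inhibition above the mean of all tested compounds plus 3 SD, set per campaign, cut at about 35% in these data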;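 also: 0% = DMSO wells and 100% = thioflavine S control wells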
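Measured by: Cy5 fluorescence, 0 and 60 min reads / Assay system: NS3 helicase fragment of HCV / Control set: low DMSO, high thioflavine S at 110 µM / Times: 1 h reaction at 25 °C, ATP-initiated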
SUMO HTRF inh – inhibitors of in vitro SUMOylation cascade, primary screen, biochemical, HTRF, uHTS | SUMO-conjugating enzyme UBC9 (Homo sapiens), P63279 | HTRF SUMOylation assay, SAE1/SAE2 + UBC9 | inhibition, % at 35 µM | 0.36% of 290,000 active; in the data active = inhibition above about 50%, passing the limit was not always enough
Target sequence (P63279 whole entry, looked up): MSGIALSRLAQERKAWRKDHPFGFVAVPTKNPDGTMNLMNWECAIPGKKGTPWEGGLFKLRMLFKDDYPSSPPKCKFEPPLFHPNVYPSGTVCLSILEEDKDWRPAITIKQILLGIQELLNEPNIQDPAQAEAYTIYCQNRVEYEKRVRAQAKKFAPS
IMP-1 inh-1 – IMP-1 metallo-beta-lactamase inhibitors, primary screen, biochemical, epi-absorbance readout, Pseudomonas aeruginosa enzyme; metallo-beta-lactamase IMP-1 (Pseudomonas aeruginosa); purified IMP-1, nitrocefin hydrolysis, epi-absorbance fluorescence; inhibition, % at 5.6 µM; 0.45% of 290,000 active; AID 1556, 2009;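 active = inhibition above the mean plus 3 SD of all compounds in the same screening run, cut at about 4.5% in these data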;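 also: 0% = IMP-1 with DMSO and 100% = DMSO wells lacking enzyme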
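Assay system: purified recombinant IMP-1 beta-lactamase. Input: IMP-1 0.2 nM before substrate addition. Buffer or medium: Zinc- and detergent-supplemented HEPES buffer, pH 7.1. Schedule: 25 °C, 15 min preincubation, 25 min reaction. Signal: Epi-absorbance fluorescence, 480 nm excitation, 530 nm emission. Evaluation: percent inhibition from optical density relative to buffer-blank wells.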
IMP-1 inh-2 – IMP-1 metallo-beta-lactamase inhibitors, confirmation, selectivity assay for selective VIM-2 inhibitor project, biochemical, epi-absorbance readout, triplicate | shares compounds with VIM-2 inhibitor | purified IMP-1, nitrocefin hydrolysis, epi-absorbance fluorescence | inhibition, % at 5.6 µM | 1,300 tested, under 10 active; call rule not given here;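 also: 0% = enzyme with vehicle and 100% = vehicle without enzyme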
VIM-2 FRET inh – VIM-2 inhibitors in FRET format, confirmation, artefact control for selective VIM-2 inhibitor project, biochemical, epi-absorbance artifact exclusion. inhibition, % at 5.6 µM. shares compounds with VIM-2 inhibitor. purified VIM-2, CCF2 FRET substrate hydrolysis. 23% of 1,300 active;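 active = inhibition above the mean of all tested compounds plus 3 SD, cut at about 19% in these data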;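 also: 0% = VIM-2 plus DMSO and 100% = no enzyme wells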
TEM-1 counter – TEM-1 serine beta-lactamase inhibitors, counter-screen for VIM-2 inhibitor project, biochemical, epi-absorbance, HTS; shares compounds with VIM-2 inhibitor; Purified TEM-1, nitrocefin hydrolysis, epi-absorbance fluorescence; inhibition, % at 5.6 µM; 3% of 1,300 active;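 active = inhibition above that campaign's mean inhibition plus 3 SD, cut at about 0.46% in these data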;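 also: 0% = TEM-1 with DMSO and 100% = TEM-1 with 100 µM potassium clavulanate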
Target sequence (P62593 whole entry, looked up): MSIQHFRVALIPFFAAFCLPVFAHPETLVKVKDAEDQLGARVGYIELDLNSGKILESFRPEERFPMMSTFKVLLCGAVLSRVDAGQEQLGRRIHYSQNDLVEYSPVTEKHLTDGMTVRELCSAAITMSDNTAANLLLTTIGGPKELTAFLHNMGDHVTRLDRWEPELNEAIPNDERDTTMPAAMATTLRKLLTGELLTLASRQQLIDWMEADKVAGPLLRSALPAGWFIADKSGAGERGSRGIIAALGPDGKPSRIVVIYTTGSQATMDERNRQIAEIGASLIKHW
VIM-2 confirm 2 – VIM-2 metallo-beta-lactamase inhibitors, confirmation, biochemical, epi-absorbance, hits shared with IMP-1 screen | shares compounds with VIM-2 inhibitor | purified VIM-2, nitrocefin hydrolysis | inhibition, % at 5.6 µM | 96% of 1,300 active | AID 2187, 2009;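 active = inhibition of the VIM-2 beta-lactamase enzyme above about 11% from the earlier first-round screen, limit read from the data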;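 also: 0% = VIM-2 with DMSO and 100% = buffer wells without enzyme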
An asterisk follows results filed as active. Sampled rows, rich in hits. Any-hit rate of the full collection: about 2.1%.

For CN1CCN(C(=O)CCn2c(=O)c3cccn3c3cccnc32)CC1 the results were FID counter 12, VIM-2 inhibitor 14*, HCV NS3 hel inh 5, SUMO HTRF inh 2, IMP-1 inh-1 -1, IMP-1 inh-2 -4, VIM-2 FRET inh -2, TEM-1 counter -6 and VIM-2 confirm 2 26*.
CCc1nc(Nc2ccc(N3CCN(C(C)=O)CC3)cc2)c2oc3ccccc3c2n1 was read as FID counter -24, VIM-2 inhibitor 82*, HCV NS3 hel inh -6, SUMO HTRF inh 18, IMP-1 inh-1 -1, IMP-1 inh-2 -3, VIM-2 FRET inh 0, TEM-1 counter -6 and VIM-2 confirm 2 84*.
`Cc1cc(N2CCOCC2)nc2ccc(NC(=S)NCCC(C)C)cc12` gave FID counter -4, VIM-2 inhibitor 0, HCV NS3 hel inh -58, SUMO HTRF inh 9 and IMP-1 inh-1 -1.
For Cc1ccc(C(C(=O)NC2CCCCC2)N(Cc2ccccc2)C(=O)Cc2c[nH]c3ccccc23)o1 (stereo not given) the results were FID counter -30, VIM-2 inhibitor -3, HCV NS3 hel inh -10, SUMO HTRF inh -27 and IMP-1 inh-1 -4.
Clc1ccccc1-c1nnc2sc(-c3ccncc3)nn12 was read as FID counter -5, VIM-2 inhibitor -4, HCV NS3 hel inh 1, SUMO HTRF inh 3 and IMP-1 inh-1 -3.
Screening CN(C)CCN(C(=O)CCS(=O)(=O)c1ccccc1)c1nc2c(F)cccc2s1 returned FID counter 0, VIM-2 inhibitor -3, HCV NS3 hel inh 4, SUMO HTRF inh 22 and IMP-1 inh-1 -2.
`COc1ccc(Nc2cc(Nc3cc(OC)c(OC)c(OC)c3)ncn2)cc1` gave FID counter -28, VIM-2 inhibitor -1, HCV NS3 hel inh -14, SUMO HTRF inh 2 and IMP-1 inh-1 -3.
O=C(c1ccc(N2CCNCC2)cc1)c1cccnc1 was read as FID counter -3, VIM-2 inhibitor 16*, HCV NS3 hel inh 4, SUMO HTRF inh 14, IMP-1 inh-1 -1, IMP-1 inh-2 -4, VIM-2 FRET inh -1, TEM-1 counter -4 and VIM-2 confirm 2 43*.
Screening COc1ccc(COCC(O)CN(Cc2ccccc2)C(C)C)cc1OC (stereo not given) returned FID counter 3, VIM-2 inhibitor -3, HCV NS3 hel inh 1, SUMO HTRF inh -12 and IMP-1 inh-1 -3.
CC(C)c1cc(NCCCN2CCOCC2)n2c(nc3ccccc32)c1C#N was read as FID counter -3, VIM-2 inhibitor 1, HCV NS3 hel inh -5, SUMO HTRF inh -18 and IMP-1 inh-1 -1.
For COc1ccc(CCNC(=O)c2cc3c(=O)n4ccccc4nc3n(CC3CCCO3)c2=N)cc1OC (stereo not given) the results were FID counter 10, VIM-2 inhibitor 4, HCV NS3 hel inh -1, SUMO HTRF inh -12 and IMP-1 inh-1 0.
Screening COC(=O)c1c(-c2ccncc2)csc1NC(=O)c1ccoc1C returned FID counter -12, VIM-2 inhibitor 50*, HCV NS3 hel inh -11, SUMO HTRF inh -4, IMP-1 inh-1 -1, IMP-1 inh-2 -3, VIM-2 FRET inh -5, TEM-1 counter -5 and VIM-2 confirm 2 74*.
For O=C(O)Cn1cccc1C(=O)c1ccccc1 the results were FID counter 1, VIM-2 inhibitor 33*, HCV NS3 hel inh 12, SUMO HTRF inh 11, IMP-1 inh-1 -3, IMP-1 inh-2 -2, VIM-2 FRET inh 49*, TEM-1 counter -4 and VIM-2 confirm 2 30*.
`Cn1c(C(=O)NCCN2CCc3ccccc3C2)cc2c(=O)n(C)c3ccccc3c21` gave FID counter 15, VIM-2 inhibitor 19*, HCV NS3 hel inh -18, SUMO HTRF inh 16, IMP-1 inh-1 0, IMP-1 inh-2 -3, VIM-2 FRET inh -1, TEM-1 counter -7 and VIM-2 confirm 2 28*.
Screening Cc1c(C)c2ccc(OC(C)C(=O)NCCN3CCOCC3)c(C)c2oc1=O (stereo not given) returned FID counter 2, VIM-2 inhibitor 7, HCV NS3 hel inh 4, SUMO HTRF inh 0 and IMP-1 inh-1 -3.
NC(=S)Nc1cccc(-c2n[nH]c(=S)o2)c1 was read as FID counter 1, VIM-2 inhibitor -4, HCV NS3 hel inh -18, SUMO HTRF inh 17 and IMP-1 inh-1 -4.
For N#Cc1nc(-c2ccco2)oc1NCCCn1ccnc1 the results were FID counter -4, VIM-2 inhibitor 26*, HCV NS3 hel inh 8, SUMO HTRF inh 16, IMP-1 inh-1 -4, IMP-1 inh-2 -3, VIM-2 FRET inh -6, TEM-1 counter -6 and VIM-2 confirm 2 44*.
Screening CCOC(=O)c1[nH]c(C(=O)O)c(CCC(=O)OC)c1C returned FID counter 1, VIM-2 inhibitor 22*, HCV NS3 hel inh 5, SUMO HTRF inh 13, IMP-1 inh-1 1, IMP-1 inh-2 1, VIM-2 FRET inh 49*, TEM-1 counter -5 and VIM-2 confirm 2 32*.
For Cc1ccc(NC(=O)C2CCN(S(=O)(=O)c3ccc4c(c3)NC(=O)C(C)S4)CC2)c(Cl)c1 (stereo not given) the results were FID counter -45, VIM-2 inhibitor -3, HCV NS3 hel inh -15, SUMO HTRF inh -18 and IMP-1 inh-1 -3.
Cc1ccc(-c2nn3c(C)nnc3c3ccccc23)cc1S(=O)(=O)N(C)CCO was read as FID counter -21, VIM-2 inhibitor 21*, HCV NS3 hel inh -5, SUMO HTRF inh 5, IMP-1 inh-1 -3, IMP-1 inh-2 -5, VIM-2 FRET inh 1, TEM-1 counter -6 and VIM-2 confirm 2 32*.
CCCc1cc(=O)oc2cc(C)cc(OC(C)C(=O)NCCCn3ccnc3)c12 (stereo not given) was read as FID counter -6, VIM-2 inhibitor 18*, HCV NS3 hel inh 17, SUMO HTRF inh 13, IMP-1 inh-1 -3, IMP-1 inh-2 -2, VIM-2 FRET inh -10, TEM-1 counter -2 and VIM-2 confirm 2 28*.
